Paper PMC10786240 (Antiviral research, 2019)
Entries after “also recorded” stand apart in the source; their conditions may differ.

Tests used:
[1] = system: OSBP levels in HCT-116 and HEK293 cells; assay: OSBP expression in cells upon 24 h compound treatment; assay type: cell-based, human; settings: for effect on OSBP cellular levels: OSW-1 1 nM, Taxol 10 nM, ITZ, THEV, TTP 10,000 nM, HEK293 and HCT-116; for effect of co-administration on OSW-1-induced reduction of OSBP levels: 10,000 nM compound with 1 nM OSW-1, HEK293 and HCT116
How it was run: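 HCT-116 (McCoy's 5A, 10% serum, 1% penicillin-streptomycin) or HEK293 cells seeded 5×10^5 per well, 20 h at 37 °C. Compound diluted from stock in complete medium, alone or with 1 nM OSW-1 co-treatment, for 24 h; DMSO vehicle control. Lysates immunoblotted for OSBP (A-5 antibody), β-actin as loading reference. Bands averaged over independent experiments.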

[2] = system: OSBP levels in HeLa cells; assay: OSBP levels in HeLa cells after 6 h treatment and 24 h compound-free recovery; assay type: cell-based, human; settings: 6 h OSW-1 (10 nM) treatment, 24 h recovery, just prior to viral infection
How it was run: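 HeLa cells exposed 6 h to compound in complete medium, washed three times, then held 24 h in compound-free complete medium. OSBP read by Western blot (A-5 antibody, β-actin reference) at the time point corresponding to viral inoculation in washout antiviral runs.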

HCT-116 cells = assay: Trypan Blue cell viability assay; assay type: cell-based; settings: for effect on cell population (cell counting after Trypan blue staining): 24 h, OSW-1 1 nM, ITZ, THEV, TTP 10,000 nM, each alone
HeLa cells = assay: 48 h cytotoxicity assay; assay type: cell-based; settings: for effect of co-administration on antiproliferative OSW-1 activity, HeLa: 48 h, compound at 10,000 nM with OSW-1
HEK293 cells = assay: 48 h cytotoxicity assay; assay type: cell-based; settings: read-out: growth inhibition 50% (GI50), HEK293 cells; 48 h treatment
[3] = system: OSBP localization in HCT-116 cells; assay: immunofluorescence imaging of endogenous OSBP localization; assay type: cell-based; settings: for OSBP cellular localization: 24 h, OSW-1 1 nM, 25-OHC, ITZ, TTP, THEV 10,000 nM, Golgi marker TGN46; for OSBP cellular localization on co-administration with OSW-1: 24 h, 10,000 nM compound with 1 nM OSW-1
human OSBP [4] = biological target: T1, human OSBP (Homo sapiens, UniProt P22059); settings: cited from earlier work
T1 sequence (P22059 1-807): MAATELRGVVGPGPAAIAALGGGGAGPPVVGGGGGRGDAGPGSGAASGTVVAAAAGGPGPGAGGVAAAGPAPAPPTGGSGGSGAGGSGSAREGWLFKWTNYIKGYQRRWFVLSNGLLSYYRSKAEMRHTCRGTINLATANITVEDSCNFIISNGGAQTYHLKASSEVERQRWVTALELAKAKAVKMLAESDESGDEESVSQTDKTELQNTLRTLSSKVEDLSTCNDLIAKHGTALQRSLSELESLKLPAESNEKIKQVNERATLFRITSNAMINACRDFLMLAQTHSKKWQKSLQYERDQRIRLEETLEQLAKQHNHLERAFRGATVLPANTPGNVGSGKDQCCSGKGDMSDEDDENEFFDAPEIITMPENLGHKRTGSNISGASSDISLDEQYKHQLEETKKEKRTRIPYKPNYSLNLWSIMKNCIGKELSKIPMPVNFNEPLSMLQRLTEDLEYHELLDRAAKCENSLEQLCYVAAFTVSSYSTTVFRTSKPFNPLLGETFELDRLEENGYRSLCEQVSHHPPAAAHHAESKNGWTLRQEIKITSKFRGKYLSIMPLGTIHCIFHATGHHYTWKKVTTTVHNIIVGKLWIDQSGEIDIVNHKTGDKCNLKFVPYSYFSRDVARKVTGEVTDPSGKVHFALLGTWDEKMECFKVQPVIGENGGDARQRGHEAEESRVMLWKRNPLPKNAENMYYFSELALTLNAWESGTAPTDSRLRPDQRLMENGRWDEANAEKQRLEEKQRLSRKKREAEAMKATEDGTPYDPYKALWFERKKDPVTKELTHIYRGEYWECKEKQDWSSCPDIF

human ORP4 [5] = biological target: T2, human ORP4 (Homo sapiens, UniProt Q969R2); settings: cited from earlier work
T2 sequence (Q969R2 1-916): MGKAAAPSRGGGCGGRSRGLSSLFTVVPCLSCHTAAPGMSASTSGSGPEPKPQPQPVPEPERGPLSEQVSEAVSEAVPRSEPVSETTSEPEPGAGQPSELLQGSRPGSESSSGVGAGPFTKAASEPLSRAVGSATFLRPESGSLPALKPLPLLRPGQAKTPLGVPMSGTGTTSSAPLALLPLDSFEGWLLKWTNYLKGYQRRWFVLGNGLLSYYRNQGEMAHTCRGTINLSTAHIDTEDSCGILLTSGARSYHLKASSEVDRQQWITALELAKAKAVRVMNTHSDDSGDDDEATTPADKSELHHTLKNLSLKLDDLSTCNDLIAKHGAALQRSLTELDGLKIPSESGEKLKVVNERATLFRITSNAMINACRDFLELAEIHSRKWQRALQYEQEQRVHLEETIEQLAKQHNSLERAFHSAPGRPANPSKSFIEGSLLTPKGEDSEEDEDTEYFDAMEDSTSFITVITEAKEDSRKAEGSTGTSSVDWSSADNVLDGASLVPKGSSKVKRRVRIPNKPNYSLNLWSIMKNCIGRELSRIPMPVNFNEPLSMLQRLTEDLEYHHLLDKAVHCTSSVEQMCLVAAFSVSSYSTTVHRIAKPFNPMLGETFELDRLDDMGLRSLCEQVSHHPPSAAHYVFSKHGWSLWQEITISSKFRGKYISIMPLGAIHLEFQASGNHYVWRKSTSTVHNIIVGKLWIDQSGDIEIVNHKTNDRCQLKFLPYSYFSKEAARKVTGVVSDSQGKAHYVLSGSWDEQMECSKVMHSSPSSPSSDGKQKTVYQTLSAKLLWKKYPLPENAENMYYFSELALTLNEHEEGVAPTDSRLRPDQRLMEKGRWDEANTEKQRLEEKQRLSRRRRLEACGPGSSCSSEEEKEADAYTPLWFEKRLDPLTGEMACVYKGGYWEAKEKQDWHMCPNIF

[6] = system: Coxsackievirus A9 (strain CoxA9–01); settings: HeLa; 1 nM OSW-1; infection 24 h after treatment ended; cited from earlier work
[7] = system: Echovirus 2 (strain Echo2–01); settings: HeLa; 1 nM OSW-1; infection 24 h after treatment ended; cited from earlier work
OSBP levels in cells = settings: cited from earlier work
cells = settings: 6 h OSW-1 treatment of cells; cited from earlier work
human OSBP [8] = biological target: T1, human OSBP; assay: 96-well [3H]-25-OHC competitive binding assay, OSBP; settings: compound at 10,000 nM; 20 nM 3H-25-OHC
human ORP4 [9] = biological target: T2, human ORP4; assay: 96-well [3H]-25-OHC competitive binding assay, ORP4; settings: compound at 10,000 nM; 20 nM 3H-25-OHC
How it was run: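 Inhibition of 20 nM [3H]-25-OHC binding to human ORP4 overexpressed in […] cell lysate, run in 96-well competitive format; […].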

immortalized cell lines = assay: 48 h assay for cell metabolic activity; assay type: cell-based; settings: at <10,000 nM concentrations, Fig. 4B, Supp. Fig. 1
OSBP = settings: in vitro; cited from earlier work
[10] = system: N-terminal OSBP FFAT domain with VAP-A; settings: BiMC assay; cited from earlier work
full-length GFP-OSBP = settings: read-out: KD for full-length GFP-OSBP; microscale thermophoresis; cited from earlier work
OSBP C-terminal ORD = settings: OSBP proteolyzed fragments; cited from earlier work

SMILES	effect on OSBP cellular levels [1]	effect on cell population (cell counting after Trypan blue staining) (HCT-116 cells)	OSBP cellular localization [3]	effect of co-administration on OSW-1-induced reduction of OSBP levels [1]	antiproliferative activity (immortalized cell lines)	effect of co-administration on antiproliferative OSW-1 activity, HeLa (HeLa cells)	OSBP cellular localization on co-administration with OSW-1 [3]	further results
COc1ccc(C(=O)O[C@H]2[C@H](O[C@@H]3[C@@H](OC(C)=O)[C@H](O[C@H]4C[C@H]5[C@@H]6CC=C7C[C@@H](O)CC[C@]7(C)[C@H]6CC[C@]5(C)[C@@]4(O)[C@H](C)C(=O)CCC(C)C)OC[C@@H]3O)OC[C@@H](O)[C@@H]2O)cc1 [OSW-1]	pronounced reduction of OSBP cellular levels	15–20%	remaining OSBP is tightly grouped around one location	–	–	–	–	reduction of cellular OSBP levels [2]: > 90%; GI50 (HeLa cells; read-out: growth inhibition 50% (GI50), HeLa cells, 48 h treatment): 0.33 nM; GI50 (HEK293 cells): 0.22 nM; Ki, competitive inhibition of 25-OHC binding to OSBP (human OSBP [4]): low nanomolar; Ki, competitive inhibition of 25-OHC binding to ORP4 (human ORP4 [5]): low nanomolar; prophylactic antiviral protection, Cosackievirus 9a [6]: conferred significant antiviral protection; prophylactic antiviral protection, Echovirus 2 [7]: conferred significant antiviral protection; duration of repression of OSBP levels after compound treatment is stopped (OSBP levels in cells; 1 nM OSW-1 for 6 h, then compound removed): 72 h; reduction of OSBP levels in cells (OSBP levels in cells; short duration (1–6 h), non-cytotoxic dose): > 90%; cytotoxicity of 6 h treatment (cells): not cytotoxic nor anti-proliferative
C[C@@H](NC(=O)c1cccc(-c2cnc(-c3cc4ccccc4cn3)[nH]2)c1)c1ccc(F)cc1 [TTP]	do not reduce OSBP levels	does not affect the cell population	induces a tight colocalization of OSBP with the Golgi marker with a perinuclear pattern close to the vehicle (DMSO) treated cell	has no effect on OSBP levels	no antiproliferative activity	does not significantly affect the antiproliferative OSW-1 activity	low expression of OSBP with a pattern not consistent with the OSW-1 alone or TTP alone treatment	inhibition of 25-OHC binding to OSBP (human OSBP [8]): no 25-OHC inhibition binding; inhibition of 25-OHC binding to ORP4 (human ORP4 [9]): no 25-OHC inhibition binding; inhibition of OSBP cholesterol transport between vesicles (OSBP): shown to inhibit the ability of OSBP to transport cholesterol between vesicles; inhibition of OSBP FFAT domain interaction with VAP-A [10]: Neither ITZ (3) or TTP (5) substantially inhibited
CCC(C)n1ncn(-c2ccc(N3CCN(c4ccc(OCC5COC(Cn6cncn6)(c6ccc(Cl)cc6Cl)O5)cc4)CC3)cc2)c1=O (stereo not drawn) [ITZ, itraconazole]	do not reduce OSBP levels	15–20%	causes OSBP to adopt a more punctate pattern closely associated with the Golgi marker	partially blocks the reduction of OSBP levels	no antiproliferative activity	does not significantly affect the antiproliferative OSW-1 activity	produces a tight localization of OSBP with a stronger signal than OSW-1 alone	inhibition of 25-OHC binding to OSBP (human OSBP [8]): no 25-OHC inhibition binding; inhibition of 25-OHC binding to ORP4 (human ORP4 [9]): no 25-OHC inhibition binding; Kd (full-length GFP-OSBP): ~430 nM; inhibition of OSBP FFAT domain interaction with VAP-A [10]: Neither ITZ (3) or TTP (5) substantially inhibited; effect on ORD lipid transfer activity (OSBP C-terminal ORD): blocked the ORD transfer activity of both sterols and PI4P
CC(=O)O[C@H]1C(=O)[C@@]2(C)[C@H]([C@H](OC(=O)c3ccccc3)[C@]3(O)C[C@H](OC(=O)[C@H](O)[C@@H](NC(=O)c4ccccc4)c4ccccc4)C(C)=C1C3(C)C)[C@]1(OC(C)=O)CO[C@@H]1C[C@@H]2O [Taxol]	OSBP levels are not reduced	–	–	–	–	–	–	–
C[C@H](CCCC(C)(C)O)[C@H]1CC[C@H]2[C@@H]3CC=C4C[C@@H](O)CC[C@]4(C)[C@H]3CC[C@]12C [25-OHC, 25-hydroxycholesterol]	–	–	strongly colocalizes OSBP with the Golgi marker in a small area	–	–	–	–	effect on OSBP levels in cells (OSBP levels in cells): does not reduce OSBP levels in cells; also recorded: do not reduce OSBP levels
CC(C)=CCC/C(C)=C/Cc1c(O)cc(/C=C/c2cc(O)c3c(c2)C[C@@H]2C(C)(C)[C@H](O)[C@H](O)C[C@@]2(C)O3)cc1O [schweinfurthin A]	–	–	–	–	–	–	–	effect on OSBP levels in cells (OSBP levels in cells): do not reduce OSBP levels
CC1(C)C[C@H]2[C@@H]3CC=C4C[C@@H](OC5CCCCO5)CC[C@]4(C)[C@H]3CC[C@]2(C)[C@H]1O (stereo partly drawn) [THEV]	do not reduce OSBP levels	does not affect the cell population	induces OSBP localization to confined area tightly packed with the Golgi marker	partially blocks the reduction of OSBP levels	no antiproliferative activity	does not significantly affect the antiproliferative OSW-1 activity	produces cellular localization effects with elements of both OSW-1 and THEV treatment alone	effect of co-administration with OSW-1 on cell population (Trypan blue) (HCT-116 cells; 24 h, 10,000 nM compound with 1 nM OSW-1): rescues cell population numbers
